Test results from article PMC5551971 (ACS chemical biology, 2017).
“Also recorded” adds a separate entry of the source.

How the values were obtained:
LYN = LYN (Homo sapiens, UniProt P07948); experiment: In vitro kinase assay panel; assay type: biochemical; details: 100 nM or 1000 nM AZD1775
PLK1 [1] = target: T1, PLK1 (Homo sapiens, UniProt P53350); experiment: i-AZD1775 affinity pulldown with AZD1775 competition, PLK1 immunoblot; assay type: binding; details: H322 whole cell lysates, 20 μM free AZD1775
T1 sequence (P53350 whole entry): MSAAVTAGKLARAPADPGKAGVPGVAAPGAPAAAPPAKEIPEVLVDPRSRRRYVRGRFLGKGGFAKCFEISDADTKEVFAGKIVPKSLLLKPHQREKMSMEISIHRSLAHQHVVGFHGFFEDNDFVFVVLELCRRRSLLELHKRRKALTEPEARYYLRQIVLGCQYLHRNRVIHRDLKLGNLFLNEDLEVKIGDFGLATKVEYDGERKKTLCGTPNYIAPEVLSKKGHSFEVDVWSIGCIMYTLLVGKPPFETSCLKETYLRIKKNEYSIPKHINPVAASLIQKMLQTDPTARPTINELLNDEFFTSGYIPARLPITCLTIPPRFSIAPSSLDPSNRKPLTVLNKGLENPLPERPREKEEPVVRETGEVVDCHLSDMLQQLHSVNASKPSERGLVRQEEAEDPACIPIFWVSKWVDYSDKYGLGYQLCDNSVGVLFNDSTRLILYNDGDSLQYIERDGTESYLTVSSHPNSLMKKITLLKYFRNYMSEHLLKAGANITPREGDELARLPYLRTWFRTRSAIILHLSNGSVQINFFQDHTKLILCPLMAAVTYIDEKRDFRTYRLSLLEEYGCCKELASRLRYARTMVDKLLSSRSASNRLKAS

PLK1 [2] = target: T1, PLK1; experiment: In vitro kinase assay panel; assay type: biochemical; details: 100 nM or 1000 nM AZD1775
H322 cells [3] = experiment: Immunoblot analysis of γH2AX; assay type: cell-based; details: 4 h; for induction of DNA damage (γH2AX): parental H322 and cWEE1 control cells, AZD1775 1 μM or cisplatin 17 μM
In short: (§1)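 H322 cells and H322-derived CRISPR-Cas9 clones were used: WEE1 knockouts made by targeting the exon 1/intron 1 splice site, plus a control clone with WEE1 intact. Cells were exposed for 4 h to 1 μM test compound or to cisplatin (14 μM in the H322/H1648 comparison; 17 μM in the parental/clone comparison). γH2AX and total H2AX were detected by immunoblot, tracking the ~16 kDa and mono-ubiquitinated ~25 kDa γH2AX bands.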

[4] = test system: H322, A427, H1155 and H1648 NSCLC cells; experiment: Cell viability of NSCLC cell lines, 72 h treatment; assay type: cell-based; details: several NSCLC cell lines, single agent
H322 cells [5] = experiment: Immunoblot analysis of PARP1 and caspase 3 cleavage; assay type: cell-based
[6] = test system: cWEE1-KO[18] and cWEE1-KO[19] H322 WEE1 knockout clones; experiment: CellTiterGlo viability of H322 WEE1 CRISPR-Cas9 knockout clones; assay type: cell-based; details: 72 h
PLK1 [7] = target: T1, PLK1; experiment: In vitro kinase assay; assay type: biochemical
SRC = SRC (Homo sapiens, UniProt P12931); experiment: In vitro kinase assay panel; assay type: biochemical; details: 100 nM or 1000 nM AZD1775
Sequence of SRC (P12931 whole entry): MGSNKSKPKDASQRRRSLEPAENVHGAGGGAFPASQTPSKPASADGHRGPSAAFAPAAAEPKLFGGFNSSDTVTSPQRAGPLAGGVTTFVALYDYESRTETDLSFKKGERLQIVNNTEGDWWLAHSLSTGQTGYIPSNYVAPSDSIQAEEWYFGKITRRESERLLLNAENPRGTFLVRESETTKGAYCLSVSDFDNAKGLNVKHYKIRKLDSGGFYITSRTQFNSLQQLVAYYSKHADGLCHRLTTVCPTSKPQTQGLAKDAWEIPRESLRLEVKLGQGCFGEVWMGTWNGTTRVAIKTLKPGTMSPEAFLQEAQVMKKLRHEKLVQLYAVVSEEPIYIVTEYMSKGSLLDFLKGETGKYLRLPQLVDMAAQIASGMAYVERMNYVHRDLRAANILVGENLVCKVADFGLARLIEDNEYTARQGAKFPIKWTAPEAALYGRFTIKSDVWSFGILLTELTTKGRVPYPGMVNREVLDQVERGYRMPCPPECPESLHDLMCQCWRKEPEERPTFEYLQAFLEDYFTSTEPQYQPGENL

[8] = test system: cWEE1-KO[18] and cWEE1-KO[19] H322 WEE1 knockout clones; experiment: Immunoblot analysis of γH2AX in WEE1 CRISPR-Cas9 knockout clones; assay type: cell-based; details: 4 h, 1 μM AZD1775
In short: as §1

Sequence of LYN (P07948 whole entry): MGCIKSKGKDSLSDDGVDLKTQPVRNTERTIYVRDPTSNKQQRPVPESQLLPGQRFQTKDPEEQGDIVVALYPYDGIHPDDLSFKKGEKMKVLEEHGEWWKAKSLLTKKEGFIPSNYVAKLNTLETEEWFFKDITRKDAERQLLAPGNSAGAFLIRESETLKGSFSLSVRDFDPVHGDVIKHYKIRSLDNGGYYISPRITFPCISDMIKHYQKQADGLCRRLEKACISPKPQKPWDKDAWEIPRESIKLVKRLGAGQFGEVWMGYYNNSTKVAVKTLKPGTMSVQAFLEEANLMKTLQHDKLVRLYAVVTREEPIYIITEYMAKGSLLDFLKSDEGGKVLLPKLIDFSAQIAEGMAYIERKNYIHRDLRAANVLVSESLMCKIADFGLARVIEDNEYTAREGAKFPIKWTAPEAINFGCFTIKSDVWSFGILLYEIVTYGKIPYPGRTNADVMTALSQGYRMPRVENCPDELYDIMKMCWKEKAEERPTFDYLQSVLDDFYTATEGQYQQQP

LYN inhibition (LYN) | PLK1 enrichment in i-AZD1775 pulldown on competition with AZD1775 (PLK1 [1]) | PLK1 inhibition (PLK1 [2]) | IC50 (PLK1 [7]) [nM] | SRC inhibition (SRC) | Compound | phosphorylation of Serine 139 in histone H2AX (γH2AX) (H322 cells [3]; H322 cells, 1 μM AZD1775) | induction of DNA damage (γH2AX) (H322 cells [3]) | inhibition of viability, potency [4] | PARP1 and caspase-3 cleavage (apoptosis induction) (H322 cells [5]; H322 versus H1648 cells, 48 h) | sensitivity of WEE1-reconstituted clone cWEE1-KO[18](RC9) [6] | γH2AX in WEE1 knockout clones [8] | apoptosis by PARP1 and caspase 3 cleavage (H322 cells [5]; H322 cells, 0.03 μM BI-2536 compared with 1 μM AZD1775)
potent AZD1775 targets | completely abrogated its enrichment | potent AZD1775 targets | 22 to 34 | potent AZD1775 targets | C=CCn1c(=O)c2cnc(Nc3ccc(N4CCN(C)CC4)cc3)nc2n1-c1cccc(C(C)(C)O)n1 [AZD1775] | potently increased | can induce DNA damage | sub- to low micromolar potency | markedly more pronounced in H322 cells than in H1648 | completely reversed the sensitizing effect | further increased γH2AX | –
– | – | – | – | – | CC[C@@H]1C(=O)N(C)c2cnc(Nc3ccc(C(=O)NC4CCN(C)CC4)cc3OC)nc2N1C1CCCC1 [BI-2536] | – | – | – | – | – | – | strongly induced apoptosis; also recorded: higher degree of apoptosis than 1 μM AZD1775
– | – | – | – | – | N.N.[Cl][Pt][Cl] [cisplatin] | – | can induce DNA damage | – | – | – | – | –
